Results from ChEMBL document CHEMBL2311390, “Synthesis and preliminary evaluation of pharmacological properties of some piperazine derivatives of xanthone” (Bioorg Med Chem, 2013).

What was measured:
Assay type in all cases: functional, Artery
[1] = test system: Rattus norvegicus; experiment: Hypotensive activity in normotensive Wistar rat assessed as reduction of systolic blood pressure at 0.16 mg/kg, iv after 60 mins
In short: (§1)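 Male normotensive Wistar rats (170–350 g) anaesthetised with thiopental 75 mg/kg ip; right carotid artery cannulated with heparinised saline-filled polyethylene tubing for pressure recording. After a 5 min stabilisation, compound given into the caudal vein at 1 mL/kg. Systolic pressure is recorded at 0, 5, 10, 20, 30 and 60 min, and the data are reported as mean ± SEM of five to six animals, with one-way ANOVA.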

[2] = test system: Rattus norvegicus; experiment: Hypotensive activity in normotensive Wistar rat assessed as reduction of systolic blood pressure at 0.31 mg/kg, iv after 10 mins; in short: as §1
[3] = test system: Rattus norvegicus; experiment: Hypotensive activity in normotensive Wistar rat assessed as reduction of systolic blood pressure at 0.31 mg/kg, iv after 5 mins; in short: as §1
[4] = test system: Rattus norvegicus; experiment: Hypotensive activity in normotensive Wistar rat assessed as reduction of systolic blood pressure at 0.16 mg/kg, iv after 20 mins; in short: as §1
[5] = test system: Rattus norvegicus; experiment: Hypotensive activity in normotensive Wistar rat assessed as reduction of systolic blood pressure at 0.31 mg/kg, iv after 60 mins; in short: as §1
[6] = test system: Rattus norvegicus; experiment: Hypotensive activity in normotensive Wistar rat assessed as reduction of diastolic blood pressure at 0.16 mg/kg, iv after 30 mins
In short: (§2)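 Male normotensive Wistar rats were anaesthetised with thiopental 75 mg/kg ip. The right carotid artery was cannulated with heparinised saline for pressure recording. After 5 min of stabilisation, compound was injected into the tail vein at 1 mL/kg. Systolic and diastolic pressure were followed up to 60 min. Data are means ± SEM of 5–6 rats, analysed by one-way ANOVA.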

[7] = test system: Rattus norvegicus; experiment: Hypotensive activity in normotensive Wistar rat assessed as reduction of diastolic blood pressure at 0.16 mg/kg, iv after 10 mins; in short: as §2
[8] = test system: Rattus norvegicus; experiment: Hypotensive activity in normotensive Wistar rat assessed as reduction of diastolic blood pressure at 0.31 mg/kg, iv after 60 mins; in short: as §2
[9] = test system: Rattus norvegicus; experiment: Hypotensive activity in normotensive Wistar rat assessed as reduction of diastolic blood pressure at 0.16 mg/kg, iv after 20 mins; in short: as §2
[10] = test system: Rattus norvegicus; experiment: Hypotensive activity in normotensive Wistar rat assessed as reduction of systolic blood pressure at 0.31 mg/kg, iv after 30 mins; in short: as §1
[11] = test system: Rattus norvegicus; experiment: Hypotensive activity in normotensive Wistar rat assessed as reduction of systolic blood pressure at 0.16 mg/kg, iv after 10 mins; in short: as §2
[12] = test system: Rattus norvegicus; experiment: Hypotensive activity in normotensive Wistar rat assessed as reduction of systolic blood pressure at 0.625 mg/kg, iv after 20 mins; in short: as §1
[13] = test system: Rattus norvegicus; experiment: Hypotensive activity in normotensive Wistar rat assessed as reduction of systolic blood pressure at 0.625 mg/kg, iv after 30 mins; in short: as §1
[14] = test system: Rattus norvegicus; experiment: Hypotensive activity in normotensive Wistar rat assessed as reduction of systolic blood pressure at 0.16 mg/kg, iv after 30 mins; in short: as §1
[15] = test system: Rattus norvegicus; experiment: Hypotensive activity in normotensive Wistar rat assessed as reduction of diastolic blood pressure at 0.625 mg/kg, iv after 10 mins; in short: as §2
[16] = test system: Rattus norvegicus; experiment: Hypotensive activity in normotensive Wistar rat assessed as reduction of systolic blood pressure at 0.16 mg/kg, iv after 5 mins; in short: as §1
[17] = test system: Rattus norvegicus; experiment: Hypotensive activity in normotensive Wistar rat assessed as reduction of systolic blood pressure at 0.625 mg/kg, iv after 5 mins; in short: as §1
[18] = test system: Rattus norvegicus; experiment: Hypotensive activity in normotensive Wistar rat assessed as reduction of diastolic blood pressure at 0.31 mg/kg, iv after 5 mins; in short: as §2
[19] = test system: Rattus norvegicus; experiment: Hypotensive activity in normotensive Wistar rat assessed as reduction of diastolic blood pressure at 0.31 mg/kg, iv after 10 mins; in short: as §2
[20] = test system: Rattus norvegicus; experiment: Hypotensive activity in normotensive Wistar rat assessed as reduction of systolic blood pressure at 0.31 mg/kg, iv after 20 mins; in short: as §1
[21] = test system: Rattus norvegicus; experiment: Hypotensive activity in normotensive Wistar rat assessed as reduction of diastolic blood pressure at 0.16 mg/kg, iv after 5 mins; in short: as §2
[22] = test system: Rattus norvegicus; experiment: Hypotensive activity in normotensive Wistar rat assessed as reduction of diastolic blood pressure at 0.625 mg/kg, iv after 5 mins; in short: as §2
[23] = test system: Rattus norvegicus; experiment: Hypotensive activity in normotensive Wistar rat assessed as reduction of diastolic blood pressure at 0.16 mg/kg, iv after 60 mins; in short: as §2
[24] = test system: Rattus norvegicus; experiment: Hypotensive activity in normotensive Wistar rat assessed as reduction of diastolic blood pressure at 0.625 mg/kg, iv after 60 mins; in short: as §2
[25] = test system: Rattus norvegicus; experiment: Hypotensive activity in normotensive Wistar rat assessed as reduction of diastolic blood pressure at 1.25 mg/kg, iv after 10 mins; in short: as §2
[26] = test system: Rattus norvegicus; experiment: Hypotensive activity in normotensive Wistar rat assessed as reduction of diastolic blood pressure at 1.25 mg/kg, iv after 20 mins; in short: as §2
[27] = test system: Rattus norvegicus; experiment: Hypotensive activity in normotensive Wistar rat assessed as reduction of systolic blood pressure at 1.25 mg/kg, iv after 5 mins; in short: as §1
[28] = test system: Rattus norvegicus; experiment: Hypotensive activity in normotensive Wistar rat assessed as reduction of diastolic blood pressure at 1.25 mg/kg, iv after 30 mins; in short: as §2
[29] = test system: Rattus norvegicus; experiment: Hypotensive activity in normotensive Wistar rat assessed as reduction of systolic blood pressure at 1.25 mg/kg, iv after 30 mins; in short: as §1

Row | SMILES | Activity [1] [mmHg] | Activity [2] [mmHg] | Activity [3] [mmHg] | Activity [4] [mmHg] | Activity [5] [mmHg] | Activity [6] [mmHg] | Activity [7] [mmHg] | Activity [8] [mmHg] | Activity [9] [mmHg] | Activity [10] [mmHg] | Activity [11] [mmHg] | Activity [12] [mmHg] | Activity [13] [mmHg] | Activity [14] [mmHg] | Activity [15] [mmHg] | Activity [16] [mmHg] | Activity [17] [mmHg] | Activity [18] [mmHg] | Activity [19] [mmHg] | Activity [20] [mmHg] | also measured
1 | COc1ccccc1N1CCN(CCCOc2cccc3c(=O)c4ccccc4oc23)CC1.Cl | 108.2 | 122.8 | 122 | 113.4 | 116 | 100 | 99.2 | 97.2 | 101 | 119.5 | 114 | 129.5 | 129.5 | 111.4 | 106.5 | 109.6 | 122 | 107.2 | 107.7 | 121 | Activity [21]: 97 mmHg; Activity [22]: 101 mmHg; Activity [23]: 95.2 mmHg; Activity [24]: 112 mmHg
2 | COc1ccccc1N1CCN(CC(COc2cccc3c(=O)c4ccccc4oc23)OC(C)=O)CC1.Cl (racemic) | – | – | – | – | – | – | – | – | – | – | – | 122.2 | 120.6 | – | 96.4 | – | 124.8 | – | – | – | Activity [25]: 93.6 mmHg; Activity [26]: 92.2 mmHg; Activity [27]: 119 mmHg; Activity [28]: 90.8 mmHg; Activity [29]: 117.6 mmHg; Activity [22]: 95.6 mmHg; Activity [24]: 92 mmHg
3 | COc1ccccc1N1CCN(CC(O)COc2cccc3c(=O)c4ccccc4oc23)CC1.Cl (racemic) | 115.2 | 121.8 | 122.8 | 118.5 | 116 | 101.8 | 110.2 | 98.4 | 103.8 | 118.6 | 124.8 | – | – | 115.7 | – | 124 | – | 102.8 | 103 | 120.6 | Activity [21]: 109.2 mmHg; Activity [23]: 101.5 mmHg
